Laboratory results from ChEMBL document CHEMBL1130124, “Synthesis and opioid activity of [D-Pro10]dynorphin A-(1-11) analogues with N-terminal alkyl substitution” (J Med Chem, 1997).

Legend:
[1] = IC50 ratio measured as the IC50(presence of 50 uM of Gpp(NH)p)/IC50 (absence of 50 uM of Gpp(NH)p).
Outline: (§1)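 Guinea pig cerebellar membranes prepared in 50 mM Tris pH 7.4. [3H]diprenorphine at 0.3 nM final, 60 min at 25 °C, with 10 μM bestatin, 1 mM Leu-Leu and 100 nM DAMGO. Run without or with 120 mM NaCl plus 50 μM Gpp(NH)p. Nonspecific binding with 1 μM Dyn A-(1–13)NH2. Filtration over polyethyleneimine-soaked filters; shift expressed as IC50(+)/IC50(–).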

[2] = target: T1, Kappa-type opioid receptor (Cavia porcellus, UniProt P41144); assay: Affinity against Opioid receptor kappa 1 was determined by measuring the inhibition of [3H]U-69593 binding to guinea pig […]
T1 sequence (P41144 whole entry): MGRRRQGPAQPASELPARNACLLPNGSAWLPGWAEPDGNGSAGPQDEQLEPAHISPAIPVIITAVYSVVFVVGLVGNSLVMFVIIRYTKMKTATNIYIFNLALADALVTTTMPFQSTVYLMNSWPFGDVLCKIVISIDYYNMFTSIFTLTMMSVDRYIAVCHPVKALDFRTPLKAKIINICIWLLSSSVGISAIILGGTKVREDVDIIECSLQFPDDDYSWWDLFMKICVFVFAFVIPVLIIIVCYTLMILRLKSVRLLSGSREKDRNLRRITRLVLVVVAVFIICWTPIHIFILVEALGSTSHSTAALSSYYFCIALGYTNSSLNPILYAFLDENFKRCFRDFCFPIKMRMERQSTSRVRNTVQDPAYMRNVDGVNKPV

[3] = target: Kappa-type opioid receptor (Homo sapiens) (UniProt P41145); assay: Ki ratio is measured as the Ki values of kappa-1/kappa.2/kappa.3 receptors; 1/150/17
Kappa-type opioid receptor (Homo sapiens), sequence (P41145 whole entry): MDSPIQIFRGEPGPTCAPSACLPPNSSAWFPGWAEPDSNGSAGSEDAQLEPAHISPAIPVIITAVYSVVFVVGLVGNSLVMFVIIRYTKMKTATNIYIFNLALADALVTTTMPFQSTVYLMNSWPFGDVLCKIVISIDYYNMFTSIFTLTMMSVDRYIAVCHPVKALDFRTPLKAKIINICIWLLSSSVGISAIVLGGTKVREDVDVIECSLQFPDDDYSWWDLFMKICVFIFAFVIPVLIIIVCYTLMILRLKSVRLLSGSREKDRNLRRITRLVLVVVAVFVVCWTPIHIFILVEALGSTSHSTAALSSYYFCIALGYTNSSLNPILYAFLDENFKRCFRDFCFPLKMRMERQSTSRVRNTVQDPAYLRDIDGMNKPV
Outline: (§2)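 Hartley guinea pig whole-brain homogenate in 50 mM Tris-HCl pH 7.7 (6.67 mg wet tissue/mL; 5 mM EDTA for NalBzoH). Radioligands ~1 nM: [3H]U69,593 (κ1); [3H]bremazocine plus 100 nM DAMGO, DSLET and U69,593 (κ2); [3H]NalBzoH plus 100 nM U69,593 (κ3). Test peptide 10⁻⁵–10⁻¹¹ M, 1 h at 25 °C, with bacitracin/bestatin/thiorphan. Nonspecific binding: 1 μM U69,593, 10 μM bremazocine or NalBzoH. Filtration; Ki via Cheng–Prusoff.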

[4] = target: T1, Kappa-type opioid receptor; assay: Affinity against Opioid receptor kappa 1 was determined by measuring the inhibition of [3H]bremazocine binding to guinea pig cerebellar membranes
Outline: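 Guinea pig cerebellar membranes with [3H]bremazocine in 20 mM HEPES pH 7.4, 3 h at 4 °C. 100 nM DAMGO and 100 nM bestatin present; nonspecific binding with 10 μM Dyn A-(1–13)NH2. Competition curves fitted by nonlinear regression. Selectivity ratios use the lowest Ki as denominator.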

[5] = target: T1, Kappa-type opioid receptor; assay: Affinity against Opioid receptor kappa 3 was determined by measuring the inhibition of [3H]NalBzoH binding to […]
[6] = species: Cavia porcellus; assay: Opioid antagonist activity in guinea pig ileum assay; type: functional; conditions: read-out: pA2 (converted)
Outline: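 Guinea pig ileum antagonism: tissue incubated 10 min with peptide (10 μM where stated), then given […]. Shift measured relative to the agonist IC50 obtained without test peptide.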

[7] = target: T1, Kappa-type opioid receptor; assay: Binding affinity towards Opioid receptor kappa 1 using [3H]diprenorphine as radioligand in guinea pig cerebellar membrane in absence of 120 mM NaCl + 50 uM Gpp(NH)p; type: cell membranes, Cerebellum; outline: as §1
[8] = species: Cavia porcellus; assay: The opioid activity by guinea pig ileum assay; type: functional
Outline: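 Guinea pig ileum twitch assay with cumulative peptide additions to the bath. IC50 values are means from three to six replicates using tissues from different animals.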

[9] = target: T2, Opioid receptors; mu/kappa/delta (Homo sapiens) (UniProt P41145+P41143+P35372); assay: Ki ratio is measured as the Ki values of kappa/mu/delta receptors; 1/21/880; type: protein assay
T2 sequence (P35372 whole entry, looked up): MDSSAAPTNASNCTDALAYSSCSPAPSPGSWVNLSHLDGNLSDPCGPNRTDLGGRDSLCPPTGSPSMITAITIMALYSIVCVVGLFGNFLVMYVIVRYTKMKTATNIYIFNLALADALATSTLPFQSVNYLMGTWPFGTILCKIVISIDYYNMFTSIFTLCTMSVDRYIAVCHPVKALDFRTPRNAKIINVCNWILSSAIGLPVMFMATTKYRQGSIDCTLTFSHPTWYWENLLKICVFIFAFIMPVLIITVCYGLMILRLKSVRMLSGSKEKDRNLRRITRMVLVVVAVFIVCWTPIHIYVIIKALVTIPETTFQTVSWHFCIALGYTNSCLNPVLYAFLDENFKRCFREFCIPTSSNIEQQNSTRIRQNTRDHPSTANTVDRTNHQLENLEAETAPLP
T2 sequence (P41143 whole entry, looked up): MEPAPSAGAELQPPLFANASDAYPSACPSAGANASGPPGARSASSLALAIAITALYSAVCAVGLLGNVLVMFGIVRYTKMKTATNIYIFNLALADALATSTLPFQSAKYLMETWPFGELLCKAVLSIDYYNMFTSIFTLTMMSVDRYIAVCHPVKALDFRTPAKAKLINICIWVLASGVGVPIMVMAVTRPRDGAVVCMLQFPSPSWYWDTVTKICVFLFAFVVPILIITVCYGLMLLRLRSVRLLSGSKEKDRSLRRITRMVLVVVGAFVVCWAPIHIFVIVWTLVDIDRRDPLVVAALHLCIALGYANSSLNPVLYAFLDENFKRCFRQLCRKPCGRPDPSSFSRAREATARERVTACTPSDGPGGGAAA
T2 sequence (P41145 whole entry, looked up): as the sequence (P41145 whole entry) above
Outline: (§3)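 Rat forebrain membranes in 50 mM Tris pH 7.7, incubated 5 h at 4 °C. Final 10 μM bestatin, 30 μM captopril and 50 μM L-leucyl-L-leucine. Nonspecific binding defined with 10 μM levorphanol ([3H]DAMGO) or 10 μM unlabeled DPDPE ([3H]DPDPE). Competition curves fitted by nonlinear regression. IC50 converted to Ki by Cheng–Prusoff with KD 0.314 nM (DAMGO) and 7.63 nM (DPDPE). Ratios use the lowest Ki as denominator.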

[10] = target: T1, Kappa-type opioid receptor; assay: Affinity against Opioid receptor kappa 2 was determined by measuring the inhibition of [3H]bremazocine binding to guinea pig cerebellar membranes; set-up: species or system Cerebellum, Membrane
[11] = target: Delta-type opioid receptor (Rattus norvegicus, UniProt P33533); assay: Affinity against Opioid receptor delta 1 was determined by measuring the inhibition of [3H]DPDPE binding to rat forebrain membranes; type: cell membranes, Membrane
Delta-type opioid receptor, sequence (P33533 whole entry): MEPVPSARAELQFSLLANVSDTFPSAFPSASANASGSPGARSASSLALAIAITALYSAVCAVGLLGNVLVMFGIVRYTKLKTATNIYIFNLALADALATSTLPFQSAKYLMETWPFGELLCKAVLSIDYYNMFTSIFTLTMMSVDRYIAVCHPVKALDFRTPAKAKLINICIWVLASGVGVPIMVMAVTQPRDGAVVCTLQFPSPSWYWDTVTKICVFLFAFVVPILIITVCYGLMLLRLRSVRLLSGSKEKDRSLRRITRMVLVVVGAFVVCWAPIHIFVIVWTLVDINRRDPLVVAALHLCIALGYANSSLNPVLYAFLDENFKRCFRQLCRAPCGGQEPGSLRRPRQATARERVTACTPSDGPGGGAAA
Outline: as §3, with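 “regression.” for “regression. IC50 converted to Ki by Cheng–Prusoff with KD 0.314 nM (DAMGO) and 7.63 nM (DPDPE).”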

[12] = target: T1, Kappa-type opioid receptor; assay: Binding affinity towards Opioid receptor kappa 1 using [3H]diprenorphine as radioligand in guinea pig cerebellar membrane in presence of 120 mM NaCl + 50 uM Gpp(NH)p; type: cell membranes, Cerebellum; outline: as §1
[13] = target: Mu-type opioid receptor (Rattus norvegicus, UniProt P33535); assay: Affinity against Opioid receptor mu 1 was determined by measuring the inhibition of [3H]DAMGO binding to rat forebrain membranes; type: cell membranes, Membrane
Mu-type opioid receptor, sequence (P33535 whole entry): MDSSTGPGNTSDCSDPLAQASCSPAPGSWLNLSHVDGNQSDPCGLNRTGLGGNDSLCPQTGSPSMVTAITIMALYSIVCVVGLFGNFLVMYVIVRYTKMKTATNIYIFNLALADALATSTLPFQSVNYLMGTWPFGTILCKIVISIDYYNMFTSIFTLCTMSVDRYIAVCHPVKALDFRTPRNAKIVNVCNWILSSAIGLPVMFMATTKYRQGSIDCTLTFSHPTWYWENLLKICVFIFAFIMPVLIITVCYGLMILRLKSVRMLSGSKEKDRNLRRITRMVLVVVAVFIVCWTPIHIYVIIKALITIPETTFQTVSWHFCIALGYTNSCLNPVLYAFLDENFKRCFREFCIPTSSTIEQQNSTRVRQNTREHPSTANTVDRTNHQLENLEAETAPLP
Outline: as §3, with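 “regression.” for “regression. IC50 converted to Ki by Cheng–Prusoff with KD 0.314 nM (DAMGO) and 7.63 nM (DPDPE).”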

[14] = target: T2, Opioid receptors; mu/kappa/delta (Homo sapiens); assay: Ki ratio is measured as the Ki values of kappa/mu/delta receptors; 1/8.8/41; type: protein assay; outline: as §3
[15] = target: Kappa-type opioid receptor (Homo sapiens) (UniProt P41145); assay: Ki ratio is measured as the Ki values of kappa-1/kappa.2/kappa.3 receptors; 1/233/5.3; outline: as §2
[16] = target: T2, Opioid receptors; mu/kappa/delta (Homo sapiens); assay: Ki ratio is measured as the Ki values of kappa/mu/delta receptors; 1/480/27900; type: protein assay; outline: as §3

SMILES | Ratio [1] | Kb [6] | IC50 [7] | IC50 [8] | Ki [11] | IC50 [12] | further results
CC[C@H](C)[C@H](NC(=O)[C@H](CCCN=C(N)N)NC(=O)[C@H](CCCN=C(N)N)NC(=O)[C@H](CC(C)C)NC(=O)[C@H](Cc1ccccc1)NC(=O)CNC(=O)CNC(=O)[C@H](Cc1ccc(O)cc1)N(Cc1ccccc1)Cc1ccccc1)C(=O)N[C@@H](CCCN=C(N)N)C(=O)N1CCCC1C(=O)N[C@@H](CCCCN)C(=O)O (stereo in doubt) [listing 1 of 3 here] | 9.05 | – | – | – | – | – | –
CC[C@H](C)[C@H](NC(=O)[C@H](CCCN=C(N)N)NC(=O)[C@H](CCCN=C(N)N)NC(=O)[C@H](CC(C)C)NC(=O)[C@H](Cc1ccccc1)NC(=O)CNC(=O)CNC(=O)[C@H](Cc1ccc(O)cc1)N(CC1CC1)CC1CC1)C(=O)N[C@@H](CCCN=C(N)N)C(=O)N1CCCC1C(=O)N[C@@H](CCCCN)C(=O)O (stereo in doubt) | 8.79 | 50.1 nM | 3.31 nM | > 100000 nM | 166 nM | 29.1 nM | Ki [2]: 2.61 nM; Ki ratio [3]: kappa/mu/delta; Ki [4]: 0.19 nM; Ki [5]: 44.4 nM; Ki ratio [9]: kappa/mu/delta; IC50 [10]: 388 nM; Ki [13]: 3.9 nM
C=CCN(CC=C)[C@@H](Cc1ccc(O)cc1)C(=O)NCC(=O)NCC(=O)N[C@@H](Cc1ccccc1)C(=O)N[C@@H](CC(C)C)C(=O)N[C@@H](CCCN=C(N)N)C(=O)N[C@@H](CCCN=C(N)N)C(=O)N[C@H](C(=O)N[C@@H](CCCN=C(N)N)C(=O)N1CCCC1C(=O)N[C@@H](CCCCN)C(=O)O)[C@@H](C)CC (stereo in doubt) | 3.03 | – | 21.3 nM | > 3000 nM | 149 nM | 64.6 nM | Ki [2]: 21.3 nM; Ki [5]: 113 nM; Ki ratio [14]: kappa/mu/delta; Ki ratio [15]: kappa/delta/mu; IC50 [10]: 4970 nM
CC[C@H](C)[C@H](NC(=O)[C@H](CCCN=C(N)N)NC(=O)[C@H](CCCN=C(N)N)NC(=O)[C@H](CC(C)C)NC(=O)[C@H](Cc1ccccc1)NC(=O)CNC(=O)CNC(=O)[C@H](Cc1ccc(O)cc1)N(Cc1ccccc1)Cc1ccccc1)C(=O)N[C@@H](CCCN=C(N)N)C(=O)N1CCCC1C(=O)N[C@@H](CCCCN)C(=O)O (stereo in doubt) [listing 2 of 3 here] | – | – | – | 228 nM | – | – | –
CC[C@H](C)[C@H](NC(=O)[C@H](CCCN=C(N)N)NC(=O)[C@H](CCCN=C(N)N)NC(=O)[C@H](CC(C)C)NC(=O)[C@H](Cc1ccccc1)NC(=O)CNC(=O)CNC(=O)[C@H](Cc1ccc(O)cc1)NCC1CC1)C(=O)N[C@@H](CCCN=C(N)N)C(=O)N1CCCC1C(=O)N[C@@H](CCCCN)C(=O)O (stereo in doubt) | 66.9 | 50.1 nM | 0.41 nM | 2.16 nM | 558 nM | 27.1 nM | Ki ratio [16]: kappa/delta/mu
CC[C@H](C)[C@H](NC(=O)[C@H](CCCN=C(N)N)NC(=O)[C@H](CCCN=C(N)N)NC(=O)[C@H](CC(C)C)NC(=O)[C@H](Cc1ccccc1)NC(=O)CNC(=O)CNC(=O)[C@@H](N)Cc1ccc(O)cc1)C(=O)N[C@@H](CCCN=C(N)N)C(=O)N1CCC[C@@H]1C(=O)N[C@@H](CCCCN)C(=O)O | – | 63.1 nM | – | – | – | – | –
CC[C@H](C)[C@H](NC(=O)[C@H](CCCN=C(N)N)NC(=O)[C@H](CCCN=C(N)N)NC(=O)[C@H](CC(C)C)NC(=O)[C@H](Cc1ccccc1)NC(=O)CNC(=O)CNC(=O)[C@H](Cc1ccc(O)cc1)N(Cc1ccccc1)Cc1ccccc1)C(=O)N[C@@H](CCCN=C(N)N)C(=O)N1CCCC1C(=O)N[C@@H](CCCCN)C(=O)O (stereo in doubt) [listing 3 of 3 here] | – | – | 43.2 nM | – | 2770 nM | 391 nM | Ki [4]: 3.66 nM; Ki [13]: 128 nM
C=CCN[C@@H](Cc1ccc(O)cc1)C(=O)NCC(=O)NCC(=O)N[C@@H](Cc1ccccc1)C(=O)N[C@@H](CC(C)C)C(=O)N[C@@H](CCCN=C(N)N)C(=O)N[C@@H](CCCN=C(N)N)C(=O)N[C@H](C(=O)N[C@@H](CCCN=C(N)N)C(=O)N1CCCC1C(=O)N[C@@H](CCCCN)C(=O)O)[C@@H](C)CC (stereo in doubt) | – | 25.1 nM | – | – | – | – | –
